This is a sample that favours compounds with a hit; in the whole collection about 1.9% have one here.
Scp1 inh – inhibitors of human Scp-1 phosphatase; Q9GZU7; Recombinant Scp1, phosphopeptide, malachite green phosphate absorbance; inhibition, % at 20 µM; 340,000 tested, 0.88% active;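 active means inhibition above about 50% at 20 µM, limit read from the data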;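 further: plate controls were DMSO wells with enzyme for no effect and wells lacking enzyme for full effect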
Target sequence (Q9GZU7 76-261 limits assumed): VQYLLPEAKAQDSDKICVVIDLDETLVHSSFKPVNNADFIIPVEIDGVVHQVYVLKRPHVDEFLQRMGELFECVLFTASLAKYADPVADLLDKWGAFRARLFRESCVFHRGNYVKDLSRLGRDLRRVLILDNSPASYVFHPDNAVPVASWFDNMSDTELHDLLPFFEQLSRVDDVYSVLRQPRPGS
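Times: enzyme reaction 45 min at room temperature, colour 5 min, stabilisation 30 min. Material: SCP-1 catalytic fragment, aa 76-261. Medium: Acidic Tris acetate buffer with magnesium and detergent. Signal: colorimetric free-phosphate detection, absorbance 630 nm. Read-out basis: % inhibition of SCP-1 phosphate liberation. Reagent: Phosphorylated 17-residue peptide substrate.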
STEP block – inhibitors of human striatal-enriched phosphatase STEP. P54829. recombinant STEP, OMFP fluorogenic substrate, fluorescence. inhibition, % at 20 µM. 360,000 tested, 0.25% active. AID 588621;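 active means inhibition at 20 µM, scaled per plate between control wells, above about 37%, limit read from the data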;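 further: 0% = DMSO with enzyme and substrate and 100% = substrate only without enzyme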
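Assay system: isolated STEP enzyme. Buffer or medium: pH 6.0 Bis-Tris with DTT and Tween 20. Also added: fluorogenic phosphatase substrate OMFP at 25 µM final. Dosing: 20 µM, 1% DMSO. Timing: 20 min reaction, room temperature, in the dark. Measured by: fluorescence intensity, excitation 480 nm, emission 540 nm. Evaluation: normalized % inhibition.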
FAS TE block – blocks the thioesterase domain of human fatty acid synthase. recombinant FAS-TE, OMFH fluorogenic substrate, fluorescence endpoint. P49327. 360,000 tested, 0.67% active. AID 602261. inhibition, % at 15 µM;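 active means compounds whose normalised, plate-corrected inhibition of enzyme fluorescence in the single-dose primary screen is 50% or more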;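 further: 0% = DMSO with enzyme and 100% = substrate without enzyme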
LMPTP block – blocks human LMPTP phosphatase; P24666; recombinant LMPTP-A, OMFP fluorogenic substrate, fluorescence intensity; inhibition, % at 20 µM; 360,000 tested, 0.22% active; AID 651560;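 active means compounds that cut the enzyme signal by at least half of the control window in the single-dose screen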;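 further: plate controls were DMSO wells with enzyme plus substrate for no effect and substrate without enzyme for full effect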
Target sequence (P24666 whole entry, looked up): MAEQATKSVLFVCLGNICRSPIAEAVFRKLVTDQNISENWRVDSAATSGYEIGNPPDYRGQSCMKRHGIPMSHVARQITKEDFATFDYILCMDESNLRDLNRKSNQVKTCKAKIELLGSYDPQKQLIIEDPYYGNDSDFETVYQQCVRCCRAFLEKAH
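Assay system: LMPTP-A, protein tyrosine phosphatase of low molecular weight / Medium: pH 6.0 Bis-Tris buffer with DTT and Triton X-100 / Schedule: 50 min enzyme reaction at room temperature, protected from light / Measured by: endpoint fluorescence intensity from OMFP dephosphorylation / Read-out basis: % inhibition relative to no-enzyme and uninhibited control wells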
SUMO1-SIM PPI – modulators of human SUMO1-mediated protein-protein interactions; 360,000 tested, 0.33% active; SUMO1 binding to a labelled peptide, TR-FRET, 1 h; inhibition, % at 20 µM; AID 602429; P63165; in the data active means inhibition above about 37%
Target sequence (P63165 whole entry, looked up): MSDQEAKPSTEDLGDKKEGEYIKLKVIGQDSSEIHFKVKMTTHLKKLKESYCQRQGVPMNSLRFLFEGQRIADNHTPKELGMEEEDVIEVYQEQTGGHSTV
Scp1 confirm – Scp-1 (human) inhibition, single-dose confirmed; shares compounds with Scp1 inh; recombinant SCP-1 catalytic domain, phosphate release, malachite green absorbance; inhibition, % at 20 µM; 2,500 tested, 61% active; AID 540281;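 further: plate controls were DMSO with enzyme for no effect and buffer wells lacking enzyme for full effect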
Scp-1 MG ctr – counter-screen for Scp-1 inhibitors: colorimetric interference; shares compounds with Scp1 inh; 2,500 tested, under 10 active; Colorimetric interference counterscreen, malachite green absorbance 630 nm; apparent inhibition (interference), % at 20 µM;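 further: compounds added after enzyme reaction finished so only phosphate colour detection is probed; plate controls were DMSO wells with completed Scp-1 reaction for no effect and substrate wells lacking enzyme for full effect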
Scp-1 Tm shift – Scp-1 (human) binding by thermal shift; 1,500 tested, 25% active; shares compounds with Scp1 inh; Recombinant SCP1, Sypro Orange thermal shift Tm; thermal shift relative to vanadate control, % at 40 µM; AID 540329;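 active means substances whose mean melting-temperature shift, as a percentage of the reference inhibitor's shift, reaches about 5.3%, limit read from the data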;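 further: 0% = Tm of DMSO wells and 100% = Tm with sodium orthovanadate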
STEP conf – confirmation of human STEP phosphatase inhibitors; shares compounds with STEP block; recombinant STEP, OMFP fluorogenic substrate, fluorescence; inhibition, % at 20 µM; 520 tested, 32% active; AID 623866; call rule not given here;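 further: 0% = enzyme with substrate plus DMSO and 100% = substrate without enzyme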
FAS-TE conf – confirmation of human fatty acid synthase thioesterase inhibitors | inhibition, % at 15 µM | shares compounds with FAS TE block | AID 624325 | recombinant FAS-TE, OMFH fluorogenic substrate, fluorescence | 2,300 tested, 45% active;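 active means compounds inhibiting the enzyme by at least 50% at 15 µM in any one of the replicates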;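 further: 0% = enzyme with DMSO only and 100% = wells lacking enzyme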
* hit, by the source's call; . = no result shown.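 How the source made its calls, unless noted: active means inhibition of at least 30% at 20 µM; inactive means the rest.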

SMILES	Scp1 inh	STEP block	FAS TE block	LMPTP block	SUMO1-SIM PPI	Scp1 confirm	Scp-1 MG ctr	Scp-1 Tm shift	STEP conf	others
Cc1cccc(Nc2nn3c(=O)c4ccccc4nc3s2)c1	106.4*	96.5*	-3.6	47.4	7.4	68.9*	-22.1	-10.4	29.2*
Cc1cc(N)n(-c2ccc(Oc3ccccc3)c(S(=O)(=O)O)c2)n1	75.2*	43.3*	-5.7	6.7	10.0	60.2*	-9.6	0.8	16.6
CC(=O)N1CCC(C(=O)N2c3ccccc3N=C(c3ccc(C(F)(F)F)cc3)C2C(=O)NC2CCCC2)CC1 (configuration not stated)	.	.	.	1.1	-14.1	.	.	.	.
O=C(N/N=C/c1ccc(Br)s1)c1cccc([N+](=O)[O-])c1	99.1*	94.3*	-0.3	90.7*	30.7	76.4*	-13.9	1.0	56.3*
CCOC(=O)N1CCN(c2c(NCCOC)c(=O)c2=O)CC1	3.5	-2.8	-7.6	-0.7	-1.3	.	.	.	.
O=C(N/N=C/c1cccc([N+](=O)[O-])c1)c1cc2ccccc2o1	51.2*	62.6*	-5.4	38.0	-3.8	29.6	-11.5	.	-5.0
CCn1c(=S)sc2c(=O)n(CC(=O)Nc3ccccc3C(F)(F)F)c(C)nc21	68.0*	87.0*	6.4	66.5*	8.2	25.5	-17.5	.	8.3
O=C(N/N=C/C=C/c1ccccc1)c1cc2c(ccc3ccccc32)o1	102.4*	65.6*	-9.6	62.5*	-1.2	81.1*	-6.5	-21.6	21.2
O=C(Cn1nnc(-c2ccc(NC(=O)c3ccccc3F)cc2)n1)NCc1ccc(F)cc1	52.3*	65.4*	-7.4	38.7	6.1	67.9*	-15.3	8.1*	19.7
CC1(C)CC(=O)C(C=NCC2CCN(C(=O)Cc3ccccc3)CC2)=C(O)C1	3.6	47.5*	-3.7	15.1	69.9*	.	.	.	0.3
Cc1cc(Cl)ccc1NC(=O)CCC(=O)N/N=C/c1cc([N+](=O)[O-])ccc1O	54.6*	-0.1	55.3*	34.5	-11.7	66.0*	-1.9	-0.3	.	FAS-TE conf=70.4*
COc1ccc2cc3c(N)nn(C(=O)c4cccc(F)c4)c3nc2c1	96.3*	95.6*	2.5	25.9	85.2*	60.4*	-16.4	-21.5	21.3*
Cc1cccc(C)c1NC(=O)C1(C)CSCC(=O)N1CCc1c[nH]c2ccccc12 (configuration not stated)	.	.	.	0.3	0.4	.	.	.	.
O=C(N/N=C/c1cccnc1)c1ccc(NC(=O)c2cccc(Cl)c2)cc1	70.1*	94.3*	-4.5	21.4	61.2*	72.1*	-12.0	8.4*	61.1*
Cc1cnc(C)c(Nc2nc(C(N)Cc3ccc(Cl)cc3)cs2)n1 (configuration not stated)	.	1.1	-5.2	-0.8	-30.6	.	.	.	.
CC(C)c1ccc(NC(=O)c2cc([N+](=O)[O-])ccc2N2CCOCC2)cc1	55.0*	0.7	73.5*	0.8	-17.7	-10.8	-12.9	.	.	FAS-TE conf=23.7
O=C(N/N=C/c1ccc(Br)cc1)c1ccc(Br)o1	99.9*	46.6*	0.5	11.8	-5.3	81.6*	-17.0	-8.8	70.7*
N=C1/C(=C\c2coc3ccccc3c2=O)C(=O)N=C2SC(c3ccncc3)=NN12	46.6	-24.5	-20.0	3.0	22.9	.	.	.	.
O=[N+]([O-])c1cc(S(=O)(=O)N2CCCC2)ccc1NCCCN1CCOCC1	-2.6	-1.6	-1.1	-1.3	-22.6	.	.	.	.
Cn1c(=O)cc(SCC(=O)NCc2ccc(F)cc2)c2ccccc21	-5.6	1.7	-5.1	-1.3	0.0	-18.8	-15.9	.	.
Cc1csc(N/N=C/c2ccc([N+](=O)[O-])cc2)n1	-8.6	0.8	2.1	2.1	-27.1	.	.	.	.
CCOc1ncccc1C(=O)OCC(=O)c1cccc(Br)c1	4.6	0.5	12.8	1.1	-2.9	.	.	.	.
CC(C)=C[C@H]1C[C@H](C)[C@H]2CC[C@H](C)c3c(O[C@@H]4O[C@@H](C)[C@@H](O)[C@@H](O)[C@@H]4O)c(O)c(C)c1c32	.	-4.7	27.2	1.0	-0.5	.	.	.	.
O=C(NNc1ncnc2ccccc12)c1cccc(Cl)c1	99.9*	37.7*	-8.0	6.4	0.5	91.4*	-7.1	-11.3	1.1
Cc1ccc(C(=O)CSc2nc(O)cc(=O)[nH]2)cc1C	-4.7	0.8	-2.7	-0.2	-2.0	.	.	.	.
SMILES	Scp1 inh	STEP block	FAS TE block	LMPTP block	SUMO1-SIM PPI	Scp1 confirm	Scp-1 MG ctr	Scp-1 Tm shift	STEP conf	others
CCOc1ccc(N=C2NC(=O)S/C2=C\c2ccc(Cl)cc2)cc1	111.7*	50.7*	-2.7	47.4	-3.9	41.2*	-9.8	-1.9	32.6
CN1CCN(Cc2nc3ccccc3c(=O)n2Cc2nc(-c3cccc([N+](=O)[O-])c3)cs2)CC1	-2.5	42.9*	6.4	4.5	-18.8	.	.	.	12.7
COc1ccc(S(=O)(=O)NCc2ccc(C(=O)NCCN(C)Cc3ccccc3)cc2)cc1	.	0.3	-2.0	-2.1	3.8	.	.	.	.
O=C1/C(=C/c2ccccc2F)SC(=S)N1CCC(=O)N1CCCCC1CCO (configuration not stated)	-15.8	0.0	4.8	1.4	-31.4	.	.	.	.
O=C(NCc1ccccc1)/C(=C/c1ccccc1)NC(=O)c1ccco1	-0.6	1.3	-1.4	-0.8	1.1	.	.	.	.
O=C(N/N=C/c1ccccc1F)c1cc2c(ccc3ccccc32)o1	103.0*	96.8*	-6.9	35.5	10.4	67.2*	-10.9	-18.1	11.1
COc1cc(/C=C(\C#N)C(=O)Nc2cccc(C(=O)O)c2)ccc1OCc1ccc(C)cc1	86.4*	60.7*	12.2	0.0	9.6	72.4*	-18.9	0.9	6.4
CCCCn1nnnc1C(c1cccc2ccccc12)N1CCN(C/C=C/c2ccccc2)CC1 (configuration not stated)	.	-1.0	18.9	6.7	2.5	.	.	.	.
Cn1c(SCC(=O)Nc2ncc(C(F)(F)F)cc2Cl)nnc1-c1ccc(Cl)cc1	61.6*	0.1	80.8*	-3.0	1.4	18.9	2.0	.	.	FAS-TE conf=90.2*
O=C(Nc1nc2ccsc2c(=O)s1)c1ccc(Cl)cc1	102.7*	96.0*	0.2	53.9*	-30.7	72.1*	-10.1	4.7	0.4
CC1CCCN(C(=O)c2ccc3c(=O)n4nc(Nc5ccccc5)sc4nc3c2)C1 (configuration not stated)	.	2.6	16.6	0.5	-2.8	.	.	.	.
O=C(O)CCCN1C(=O)C2C3C=CC(C2C1=O)C1C(=O)N(CCCC(=O)O)C(=O)C31 (configuration not stated)	-2.0	-1.3	-7.8	-1.5	3.5	.	.	.	.

Compound activity deposited in PubChem BioAssay by Sanford-Burnham Center for Chemical Genomics.
